# Assays:
# [1] = Oral bioavailability in mouse; assay type: ADME, organism-based; details: in vivo
# Method in brief: (§1)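 Terminal blood at preset times, composite sampling, plus hepatic portal vein samples under isoflurane. Plasma flash-frozen; LLOQ 5 ng/mL. Parameters from a noncompartmental model.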
# [2] = Half life was determined; assay type: ADME, organism-based; details: mouse, in vivo; method in brief: as §1
# [3] = test system: Mus musculus; assay: AUC value was determined after oral administration; assay type: ADME, organism-based, Plasma; details: in vivo; method in brief: as §1
# [4] = Clearance value was determined; assay type: ADME, organism-based; details: mouse, in vivo; method in brief: as §1
# [5] = target: T1, Gonadotropin-releasing hormone receptor (Homo sapiens, UniProt P30968); assay: Binding affinity evaluated by the ability to inhibit des-Gly10[125I]Tyr5,D-Leu6,NMeLeu7,Pro9-NEt]- Gonadotropin-releasing hormone binding to cloned human Gonadotropin-releasing hormone receptor expressed in HEK293 cells; assay type: cell-based
# T1 sequence (P30968 whole entry): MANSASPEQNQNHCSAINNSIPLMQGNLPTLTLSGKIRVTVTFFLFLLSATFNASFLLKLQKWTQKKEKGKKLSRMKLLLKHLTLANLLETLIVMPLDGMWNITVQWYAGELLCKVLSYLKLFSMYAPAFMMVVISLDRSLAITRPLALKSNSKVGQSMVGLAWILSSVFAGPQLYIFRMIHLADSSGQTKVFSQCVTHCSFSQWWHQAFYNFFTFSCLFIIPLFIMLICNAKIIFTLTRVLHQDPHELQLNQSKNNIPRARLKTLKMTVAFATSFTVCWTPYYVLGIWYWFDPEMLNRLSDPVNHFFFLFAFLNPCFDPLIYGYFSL
# [6] = target: T2, Gonadotropin-releasing hormone receptor (Rattus norvegicus, UniProt P30969); assay: In vivo inhibition of rat Gonadotropin-releasing hormone receptor; assay type: organism-based
# T2 sequence (P30969 whole entry): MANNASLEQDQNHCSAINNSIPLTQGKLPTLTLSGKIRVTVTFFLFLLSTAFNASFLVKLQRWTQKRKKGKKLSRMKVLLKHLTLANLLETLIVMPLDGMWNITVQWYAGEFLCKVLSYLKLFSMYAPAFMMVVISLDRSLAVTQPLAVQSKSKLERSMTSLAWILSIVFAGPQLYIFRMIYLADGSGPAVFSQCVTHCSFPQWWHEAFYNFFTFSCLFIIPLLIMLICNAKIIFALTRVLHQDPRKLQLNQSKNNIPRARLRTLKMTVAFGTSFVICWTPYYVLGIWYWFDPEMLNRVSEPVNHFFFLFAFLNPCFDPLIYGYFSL
# [7] = target: T1, Gonadotropin-releasing hormone receptor; assay: In vitro inhibition of [Ca2+] influx in RBL cells expressing Gonadotropin-releasing hormone receptor; assay type: functional, cell-based
# Method in brief: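 RBL cells stably expressing full-length human GnRH receptor, attached overnight and loaded with 2 μM Fluo-4 for 1 h at 37 °C. Cells washed, then preincubated 1 min with increasing compound before 5 nM GnRH stimulation. Ca2+ flux read as fluorescence on FLIPR; IC50 derived.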
# [8] = target: T2, Gonadotropin-releasing hormone receptor; assay: In vivo inhibition of rat Gonadotropin releasing hormone receptor; assay type: organism-based
compound,measurement,setting,value
COc1cccc(-c2c(C)n(Cc3c(F)cccc3F)c(=O)n(C[C@H](C)NC3CCCC3)c2=O)c1F,bioavailability,[1],2.2%
same,half-life,[2],36 min
same,AUC,[3],57 ng·h/mL
same,clearance,[4],70.7 mL/min/kg
C=Cc1ccc(-c2c(C)n(Cc3c(F)cccc3F)c(=O)n(CCN(C)CCc3ccccn3)c2=O)cc1,Ki,[5],340 nM
Cc1c(-c2ccc3ccccc3c2)c(=O)n(CCN(C)CCc2ccccn2)c(=O)n1Cc1c(F)cccc1F,Ki,[5],460 nM
COc1cccc(-c2c(C)n(Cc3c(F)cccc3F)c(=O)n(CCN(C)CCc3ccccn3)c2=O)c1F,Ki,[5],3 nM
Cc1c(-c2cccc(C(C)C)c2)c(=O)n(CCN(C)CCc2ccccn2)c(=O)n1Cc1c(F)cccc1F,Ki,[5],240 nM
Cc1c(-c2ccc3oc4ccccc4c3c2)c(=O)n(CCN(C)CCc2ccccn2)c(=O)n1Cc1c(F)cccc1F,Ki,[5],170 nM
CCC(CC)N[C@@H](C)Cn1c(=O)c(-c2cccc(OC)c2F)c(C)n(Cc2c(F)cccc2F)c1=O,bioavailability,[1],8.2%
same,half-life,[2],54 min
same,AUC,[3],110 ng·h/mL
same,clearance,[4],129 mL/min/kg
Cc1c(-c2ccccc2F)c(=O)n(CCN(C)CCc2ccccn2)c(=O)n1Cc1c(F)cccc1F,Ki,[5],81 nM
CCc1ccc(CN[C@@H](C)Cn2c(=O)c(-c3cccc(OC)c3F)c(C)n(Cc3c(F)cccc3F)c2=O)o1,Ki,[6],4900 nM
same,Ki,[5],15 nM
same,IC50,[7],27 nM
COc1cc(-c2c(C)n(Cc3c(F)cccc3F)c(=O)n(CCN(C)CCc3ccccn3)c2=O)cc(OC)c1OC,Ki,[5],10800 nM
COc1ccc(-c2c(C)n(Cc3c(F)cccc3F)c(=O)n(CCN(C)CCc3ccccn3)c2=O)cc1OC,Ki,[5],4800 nM
COc1cccc(-c2c(C)n(Cc3c(F)cccc3F)c(=O)n(C[C@H](C)NCc3ccccc3)c2=O)c1F,Ki,[6],25000 nM
same,Ki,[5],25 nM
same,IC50,[7],38 nM
COc1cccc(-c2c(C)n(Cc3c(F)cccc3F)c(=O)n(C[C@@H](C)NCc3nccs3)c2=O)c1F,bioavailability,[1],6%
same,half-life,[2],78 min
same,Ki,[5],13 nM
same,AUC,[3],104 ng·h/mL
same,IC50,[7],6.1 nM
same,clearance,[4],97.3 mL/min/kg
same,Ki,[8],10000 nM
COCc1cccc(-c2c(C)n(Cc3c(F)cccc3F)c(=O)n(CCN(C)CCc3ccccn3)c2=O)c1,Ki,[5],1500 nM
Cc1ccc(-c2c(C)n(Cc3c(F)cccc3F)c(=O)n(CCN(C)CCc3ccccn3)c2=O)cc1,Ki,[5],220 nM
CCOc1ccc(-c2c(C)n(Cc3c(F)cccc3F)c(=O)n(CCN(C)CCc3ccccn3)c2=O)cc1,Ki,[5],680 nM
COc1cccc(-c2c(C)n(Cc3c(F)cccc3F)c(=O)n(C[C@H](C)NCc3sccc3C)c2=O)c1F,Ki,[6],3200 nM
same,Ki,[5],4 nM
same,IC50,[7],4 nM
COCc1ccc(-c2c(C)n(Cc3c(F)cccc3F)c(=O)n(CCN(C)CCc3ccccn3)c2=O)cc1,Ki,[5],1400 nM
Cc1c(-c2ccc(C(C)C)cc2)c(=O)n(CCN(C)CCc2ccccn2)c(=O)n1Cc1c(F)cccc1F,Ki,[5],110 nM
COc1cccc(-c2c(C)n(Cc3c(F)cccc3F)c(=O)n([C@H](C)CNCc3ccccc3C)c2=O)c1F,Ki,[5],7 nM
CSc1ccc(-c2c(C)n(Cc3c(F)cccc3F)c(=O)n(CCN(C)CCc3ccccn3)c2=O)cc1,Ki,[5],120 nM
Cc1c(-c2cccc(F)c2)c(=O)n(CCN(C)CCc2ccccn2)c(=O)n1Cc1c(F)cccc1F,Ki,[5],1200 nM
Cc1c(-c2ccc3c(c2)OC(F)(F)O3)c(=O)n(CCN(C)CCc2ccccn2)c(=O)n1Cc1c(F)cccc1F,Ki,[5],470 nM
COc1cccc(-c2c(C)n(Cc3c(F)cccc3F)c(=O)n(CCN(C)CCc3ccccn3)c2=O)c1,bioavailability,[1],1.6%
same,half-life,[2],24 min
same,AUC,[3],23 ng·h/mL
same,clearance,[4],120 mL/min/kg
Cc1c(-c2cccc(Cl)c2)c(=O)n(CCN(C)CCc2ccccn2)c(=O)n1Cc1c(F)cccc1F,Ki,[5],370 nM
